Data taken from ChEMBL document CHEMBL1134794, “Discovery of inhibitors of cell adhesion molecule expression in human endothelial cells. 1. Selective inhibition of ICAM-1 and E-selectin expression” (J Med Chem, 2001).
≈ marks a conversion by molar mass, not a printed value.

Key:
[1] = In vitro cellular toxicity against human umbilical vein endothelial cells (HUVEC) in MTS assay; type: cell-based
[2] = Maximum time taken to reach mean plasma concentration, measured in rat; type: ADME, organism-based
Procedure, shortened: (§1)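 Rats given a single oral dose of 5 mg/kg, no intravenous arm. Plasma drug concentrations followed over time and analysed by HPLC. Values are means (±SEM, n=3).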

[3] = Mean plasma concentration measured in rat; type: ADME, organism-based; procedure, shortened: as §1
[4] = Area under curve against time (0-8 hr) in rat; type: ADME, organism-based; parameters: time < 8 hr; details: in vivo; procedure, shortened: as §1
[5] = Half-life was measured in rat; type: ADME, organism-based; details: in vivo; procedure, shortened: as §1
[6] = Aqueous solubility was determined at pH 7.4; type: physicochemical; details: buffer
Procedure, shortened: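 Solubility determined in 0.05 M NaH₂PO₄ buffer at pH 7.4.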

SMILES	IC50 [1] [µM]	also measured
CCc1cc2c(NCc3ccccc3)ncnc2s1	72	
Cc1ccc(Sc2cncc3sc(C(N)=O)cc23)c(C)c1	> 10	
CCc1cc2c(Sc3nnc(N)s3)ncnc2s1	95	
Cc1ccc(Sc2cncc3sccc23)cc1	5.8	
Cc1ccc(Sc2cncc3sc(C(=O)O)cc23)cc1		Tmax [2]: 19.8 min; Cmax [3]: 751 ng/mL; AUC at 8 h [4]: 2950 ng·h/mL
NC(=O)c1cc2c(Sc3ccc(C(F)(F)F)cc3)cncc2s1	95	
Cc1ccc(Sc2cncc3sc(C(=O)NCCCN4CCOCC4)cc23)cc1	68	
Cc1ccc(Sc2ccnc3sc(C(N)=O)cc23)cc1	44	
CCc1cc2c(Sc3nnc(C)s3)ncnc2s1	51	
Cc1ccc(Sc2cncc3sc(C(=N)S)cc23)cc1	51	
CCc1cc2c(Cl)ncnc2s1	> 100	
Cc1ccc(Sc2cncc3sc(C(N)=O)cc23)cc1	152	Tmax [2]: 15 min; half-life [5]: 60 min; solubility [6]: 400 µg/mL (≈ 1330 µM); Cmax [3]: 78 ng/mL; AUC at 8 h [4]: 131 ng·h/mL
Cc1ccc(Sc2cncc3sc(C(N)=O)cc23)cc1C	> 100	
Cc1ccc(Sc2cncc3sc(C(=O)NN)cc23)cc1	82	
Cc1cccc(Sc2cncc3sc(C(N)=O)cc23)c1	96	
CCc1cc2c(SCc3ccccc3)ncnc2s1	> 100	
Cc1ccc([S+]([O-])c2cncc3sc(C(N)=O)cc23)cc1 (centres undefined)		Tmax [2]: 25.2 min; Cmax [3]: 476 ng/mL; AUC at 8 h [4]: 1240 ng·h/mL
Cc1ccc(Sc2cncc3sc(/C=N/OCC(=O)O)cc23)cc1	84	
CCc1cc2c(O)ncnc2s1	> 100	
NC(=O)c1cc2c(Sc3ccccn3)cncc2s1	> 100	
